Consider four compounds from article PMC5736457 (European journal of medicinal chemistry, 2017).

The structures appear in SMILES notation. Where two headings read alike, the source gives them in different places.

For assay [1], the system named is MCF10A, the human breast epithelial cell line. Briefly: MTT cell viability assay, normal MCF10A cells. Format: cell-based. The conditions noted are these: 25 μM, 48 h.
Assay [2] concerns cancer cell lines (UACC903, MCF-7 and MDA-MB-231). Kind of assay: MTT cell viability at 25 μM, values stated jointly for cancer cell lines. It counts as cell-based. The conditions noted are these: 48 h, read-out: cell viability of cancer cell lines.
Assay [3] deals with PARP, Bcl-2, Bcl-xL, Survivin in CHL-1 and UACC903 melanoma cells. Briefly: Western blot of survival and apoptosis proteins. The settings on record: CHL-1 and UACC903, 24 h. It counts as cell-based, human. The gist of the method:
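CHL-1 and UACC903 cells (2 × 10^6) treated with test compound at set concentrations for 24 h. Whole-cell lysates resolved by SDS-PAGE and transferred to PVDF. Blots probed for PARP, […], survivin and Bcl-xL, with β-actin as loading control, and detected by enhanced chemiluminescence.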
(In general: In western blotting, separated proteins are transferred to a membrane and probed.)

The test system of assay [4] is UACC903 melanoma cells. Briefly: Live/Dead assay, UACC903 cells. It counts as cell-based, human. Put shortly: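 2 × 10^5 cells incubated with test compound (25 and 50 μM) for 24 h at 37 °C. Cells then stained with 5 μM ethidium homodimer plus 5 μM calcein-AM for 30 min at 37 °C. Imaged by fluorescence microscopy: green esterase-retained calcein marks live cells, red marks membrane-damaged dead cells. Percentage of dead cells quantified from images.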

The subject of assay [5] is 1205Lu and A375M cell lines. Briefly: MTT cell viability assay, values stated jointly for 1205Lu and A375M. Format: cell-based. The conditions noted are these: Homo sapiens, 48 h, read-out: IC50, 1205Lu and A375M stated jointly in text. Put shortly: (§1)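 Cells kept in DMEM with 10% FBS and penicillin/streptomycin at 37 °C. Seeded at 3,000 cells/well and treated in triplicate with a test compound series (0.5–25 μM for 48 h; 72 h exposure also run for CHL-1/UACC 903). MTT (5 mg/mL stock in PBS) added for 3 h at 37 °C, formazan dissolved in DMSO, absorbance read at 570 nm with 630 nm background subtracted. IC50 from non-linear curve fits.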

Assay [6] concerns UACC903 cells. Kind of assay: Annexin V and Caspase 3/7 activity assays. It counts as cell-based, human. The conditions noted are these: UACC903, 24 h; for cells positive for Annexin V, Caspase 3/7 activity and 7-AAD: concentration not stated at place (25 and 50 μM tested). Put shortly:
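UACC903 cells exposed to test compound at 25 and 50 μM for 24 h. Floating and adherent cells analysed on a Muse cell analyzer using two kits. The Annexin V/7-AAD kit sorts cells into live, early apoptotic (Annexin V+/7-AAD−), late apoptotic (double positive) and necrotic (7-AAD only) quadrants. The caspase-3/7 kit uses NucView, a DEVD-linked DNA dye released by active caspase 3/7, plus 7-AAD as dead-cell marker.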

The test system of assay [7] is CHL-1 and UACC 903 melanoma cells. Kind of assay: MTT cell viability assay, values stated jointly for CHL-1 and UACC 903. It counts as cell-based. The conditions noted are these: Homo sapiens, read-out: IC50, CHL-1 and UACC 903 stated jointly in text. Put shortly: as §1
(In general: Tetrazolium dyes change colour on reduction, which living cells bring about.)

Assay [8] concerns Panc-1, MDA-MB-231, MCF-7 and HCT116 cells. Format: cell-based. The conditions noted are these: 48 h, read-out: IC50s against all the cell lines tested (Panc-1, MDA-MB-231, MCF-7, HCT116).
For assay [9], the system named is CHL-1 (BRAF wild-type) melanoma cells. Kind of assay: MTT cell viability assay, CHL-1 melanoma cells. It counts as cell-based. The conditions noted are these: Homo sapiens, CHL-1, 72 h, read-out: Melanoma cells IC50 (μM) CHL-1.
Assay [10] concerns UACC 903 (BRAF-mutant) melanoma cells. Briefly: MTT cell viability assay, UACC 903 melanoma cells. The settings on record: Homo sapiens, UACC-903, 72 h, read-out: Melanoma cells IC50 (μM) UACC 903. Format: cell-based.

Turning to `O=C1NC(=S)NC(=O)C1=C/C=C/c1cccs1` [Compound 2b, 5-(3-Thiophen-2-yl-allylidene)-2-thioxo-dihydro-pyrimidine-4,6-dione], in assay [1], the “potency towards melanoma cells (UACC903) as compared to normal MCF10A cells” value is recorded as “three-fold more potent”. Moreover, in assay [2], the viability at 25 µM lay in the range of 20 to 30%. In assay [3], the “PARP cleavage (Western blot)” value is “induced PARP cleavage”; the “levels of anti-apoptotic proteins Bcl-2, Bcl-xL and Survivin (Western blot)” value is “reduced the levels of anti-apoptotic proteins Bcl-2, Bcl-xL and Survivin in a dose-dependent manner”. The “cell death in Live/Dead assay, human melanoma cells” value in assay [4] (25 μM concentration, cell line not specified at place) is listed as 65–70%. The IC50 in [5] lay in the range of 10.6 to 14.8 µM. In assay [6], the “necrotic death (cells only positive for 7-AAD)” value is “not detected”; the “cells positive for Annexin V, Caspase 3/7 activity and 7-AAD” value was “More than 70%”. Also, in [7] (48 h), the IC50 lay in the range of 6.5 to 8.1 µM. In addition, the IC50 in assay [7] (72 h) fell in the range of 3.8 to 4 µM.
With `O=C1NC(=S)NC(=O)C1=C/C=C/c1cccc2ccccc12` [Compound 2d, 5-(3-Naphthalen-1-yl-allylidene)-2-thioxo-dihydro-pyrimidine-4,6-dione], in assay [8], the IC50 lay within 3.6 to 7.9 µM.
With `O=C1NC(=S)N(c2ccccc2)C(=O)/C1=C/C=C/c1cccs1` [Compound 8b, 1-Phenyl-5-(3-thiophen-2-yl-allylidene)-2-thioxo-dihydro-pyrimidine-4,6-dione], in assay [1], the “potency towards melanoma cells (UACC903) as compared to normal MCF10A cells” value is on record as “three-fold more potent”. In addition, the viability at 25 µM in assay [2] was 20 to 30%. Also, in [3], the “PARP cleavage (Western blot)” value is “induced PARP cleavage”. In addition, the “levels of anti-apoptotic proteins Bcl-2, Bcl-xL and Survivin (Western blot)” value in assay [3] is “reduced the levels of anti-apoptotic proteins Bcl-2, Bcl-xL and Survivin in a dose-dependent manner”. Also, the “cell death in Live/Dead assay, UACC903” value in assay [4] (25 μM, 24 h) came out at 25%. The figures for the IC50 in assay [5], in [7] (48 h) and in assay [7] (72 h) were 10.6 to 14.8 µM, 6.5 to 8.1 µM and 3.8 to 4 µM, respectively. Besides, in assay [6], the “necrotic death (cells only positive for 7-AAD)” value is reported as “not detected”. Further, the “cells positive for Annexin V, Caspase 3/7 activity and 7-AAD” value in [6] was “More than 70%”.
`CCCS(=O)(=O)Nc1ccc(F)c(C(=O)c2c[nH]c3ncc(-c4ccc(Cl)cc4)cc23)c1F` [PLX-4032, vemurafenib]: the IC50 in assay [9] is 13.7 ± 1.7 µM; in assay [10] it was 3.6 ± 1.1 µM.

What is called viability is a per cent measure of how many cells are alive, often set against a control.
